# Legend:
# [1] = Compound E and XR9576 levels in brain tissue; format: in vivo, mouse; settings: LC-MS
# Procedure, shortened: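 Brain hemispheres were homogenised by shaking with a steel ball (5 min, 20 Hz) in 45% methanol/45% acetonitrile/8% water/2% formic acid containing 1 µM internal standard, at 200 mg/ml. Extracts were centrifuged, filtered (0.8 µm) and run on capillary LC-MS (PLRPS column; water/acetonitrile gradient with 0.1% formic acid). Levels were quantified from internal-standard-normalised peak areas against an external curve prepared in control mouse brain extract.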
# ISF Aβ40 = test: baseline ISF Aβ40 in hippocampus measured with calibrated Aβ40 MIE; format: in vivo, APP/PS1 mice; settings: 60 min after XR9576 80 mg/kg; n = 8; mean ± SEM; control mice 99.12 ± 19.28 (n = 15); P = 0.008
# [2] = system: mRNA of genes related to APP processing or Aβ clearance; test: qRT-PCR of APP processing and Aβ clearance genes in brain; format: in vivo, mouse; settings: 2 h after 80 mg/kg i.v.; cortex; n = 6/group; P = 0.08-0.94
# Procedure, shortened: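 3-month-old mice received the Pgp inhibitor (80 mg/kg i.v.) or vehicle (5% dextrose) and were killed 2 h later. Cortical total RNA was reverse transcribed and run by SYBR Green qPCR with dissociation-curve checks. Genes were APP, PSEN1/2, nicastrin, APH-1, BACE1, ADAM10/17, Pgp, LRP1, IDE, NEP, MMP2 and MMP9. Levels were derived by ΔΔCt against mouse GAPDH and compared by t tests corrected for multiple comparisons.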
# LRP1 = LRP1 protein levels in brain tissue; format: in vivo, mouse; settings: after XR9576 administration; n = 9/group; P = 0.35
# P-glycoprotein (Pgp) = settings: rodents; ref Bankstahl et al., 2008; cited from earlier work
# ISF Aβ = test: in vivo microdialysis of ISF Aβ during isoflurane anesthesia; set-up: species or system mouse; settings: first 3 h of isoflurane anesthesia, n = 4, not significant, P = 0.135
compound,measurement,setting,value
C[C@H](NC(=O)Cc1cc(F)cc(F)c1)C(=O)N[C@H]1N=C(c2ccccc2)c2ccccc2N(C)C1=O [Compound E],Compound E level in brain tissue,[1]; within 5 min after intraperitoneal injection (30 mg/kg),395 nM
COc1cc2c(cc1OC)CN(CCc1ccc(NC(=O)c3cc(OC)c(OC)cc3NC(=O)c3cnc4ccccc4c3)cc1)CC2 [XR9576],XR9576 level in brain tissue,"[1]; 1 h after injection, mouse brain extract, mean ± SEM",533.0 ± 68.11 µM
same,absolute baseline concentration of ISF Aβ40,ISF Aβ40,283.9 ± 80.38
same,mRNA expression levels in the brain,[2],did not find significant differences
same,LRP1 protein levels in hippocampus,LRP1,did not change
same,time of maximum inhibition of Pgp activity after injection,P-glycoprotein (Pgp),30 min
FC(F)OC(Cl)C(F)(F)F (stereo not shown) [isoflurane],decrease of ISF Aβ levels,ISF Aβ,14%

# From publication PMC4854730 (The Journal of Experimental Medicine, 2016)
